Data on 11 compounds can be found in ChEMBL document CHEMBL1135893, “Synthesis and mode of action of hydrophobic derivatives of the glycopeptide antibiotic eremomycin and des-(N-methyl-D-leucyl)eremomycin against glycopeptide-sensitive and -resistant bacteria” (J Med Chem, 2002).

In experiment [1] the test system is Staphylococcus haemolyticus. Briefly: Antibacterial activity evaluated as minimum inhibitory concentration against 602 Staphylococcus haemolyticus. Also on record: unit not given beside the values.
The test system of experiment [2] is Enterococcus faecalis. In words: Antibacterial activity evaluated as minimum inhibitory concentration against 560 Enterococcus faecalis (GRE). The format is functional. A digest of the protocol:
(§1)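 Broth microdilution in Mueller Hinton broth per NCCLS procedure; repeat results usually identical, always within 2-fold. GISA strains 3797 (HIP-5836 New Jersey) and 3798 (HIP-5827 Michigan); 533 S. epidermidis and 602 S. haemolyticus are clinical isolates; vancomycin-resistant enterococci have confirmed genotype.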

In experiment [3] the test system is Enterococcus faecium. In words: Antibacterial activity evaluated as minimum inhibitory concentration against 569 Enterococcus faecium (GRE). The format is functional. The method in brief:
as §1

The test system of experiment [4] is Enterococcus faecalis. In words: Antibacterial activity evaluated as minimum inhibitory concentration against 559 Enterococcus faecalis (GSE). The experiment is classed as functional. Also on record: unit not given beside the values. The method in brief:
as §1

Experiment [5] has as its system Staphylococcus epidermidis. Briefly: Antibacterial activity evaluated as minimum inhibitory concentration against 533 Staphylococcus epidermidis. The experiment is classed as functional. The method in brief: as §1
The subject of experiment [6] is Staphylococcus aureus. Briefly: Antibacterial activity evaluated as minimum inhibitory concentration against 3798 Staphylococcus aureus (GISA). The experiment is classed as functional. Also on record: unit not given beside the values. The method in brief: as §1
The test system of experiment [7] is Staphylococcus aureus. Briefly: Antibacterial activity evaluated as minimum inhibitory concentration against 3797 Staphylococcus aureus (GISA). The experiment is classed as functional. Also on record: unit not given beside the values. A digest of the protocol: as §1
The subject of experiment [8] is Enterococcus faecium. In words: Antibacterial activity evaluated as minimum inhibitory concentration against 568 Enterococcus faecium (GSE). The format is functional. The method in brief: as §1
Experiment [9] concerns Nucleic Acid. In words: Inhibition of the peptidoglycan synthesis in the absence of dipeptide bonding using UDP-MurNAc-tetrapeptide. The format is nucleic-acid assay. The method in brief:
(§2)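 Peptidoglycan synthesis run on filter plates with E. coli OV58 (pTA9) membranes, UDP-MurNAc-pentapeptide or UDP-MurNAc-tetrapeptide plus UDP-N-acetyl-[14C]-D-glucosamine as substrates; radiolabel incorporation into peptidoglycan measured. IC50 from at least six drug concentrations in duplicate, fitted by four-parameter logistic nonlinear regression.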

The subject of experiment [10] is Nucleic Acid. Briefly: Inhibition of the peptidoglycan synthesis in the absence of dipeptide bonding using UDP-MurNAc-pentapeptide. The format is nucleic-acid assay. The method in brief: as §2
Experiment [11] concerns Nucleic Acid. Briefly: Ratio UDP-MurNAc-tetrapeptide to UDP-MurNAc-Pentapeptide. The experiment is classed as nucleic-acid assay.

pIC50: −log10 of the molar value.

By pIC50 is commonly meant the negative decadic logarithm of the IC50, by convention in mol/L.

As to `C[C@H]1O[C@@H](O[C@@H]2[C@H](Oc3c4cc5cc3Oc3ccc(cc3Cl)[C@@H](O)[C@@H](N)C(=O)N[C@@H](CC(N)=O)C(=O)N[C@H]5C(=O)N[C@H]3C(=O)N[C@H](C(=O)N[C@H](C(=O)NCc5ccc(-c6ccc(Cl)cc6)cc5)c5cc(O)cc(O)c5-c5cc3ccc5O)[C@H](O[C@H]3C[C@@](C)(N)[C@@H](O)[C@@H](C)O3)c3cccc(c3)O4)O[C@@H](CO)[C@H](O)[C@H]2O)C[C@@](C)(N)[C@H]1O`, the MIC in experiment [1] amounted to 4; in [2], 4; in experiment [3], 2; in experiment [4] it was 4; in experiment [5], 4; in experiment [6], 8. Also, the MIC amounted to 8 in experiment [7] and 4 in experiment [8].

Take `CN[C@H](CC(C)C)C(=O)N[C@H]1C(=O)N[C@@H](CC(N)=O)C(=O)N[C@H]2C(=O)N[C@H]3C(=O)N[C@H](C(=O)N[C@H](C(=O)O)c4cc(O)cc(O)c4-c4cc3ccc4O)[C@H](O[C@H]3C[C@@](C)(N)[C@@H](O)[C@@H](C)O3)c3cccc(c3)Oc3cc2cc(c3O[C@@H]2O[C@@H](CO)[C@H](O)[C@@H](O)[C@@H]2O[C@H]2C[C@@](C)(N)[C@@H](O)[C@@H](C)O2)Oc2ccc(cc2Cl)[C@H]1O`: the MIC in experiment [1] is listed as 0.25; in experiment [2], more than 128; in experiment [3] it was more than 128; in experiment [4], 0.25; in experiment [5], 0.25; in experiment [6], 8. For the same compound, the MIC in [7] worked out at 8; in experiment [8], 0.25.

Take `CN[C@H](CC(C)C)C(=O)N[C@H]1C(=O)N[C@@H](CC(N)=O)C(=O)N[C@H]2C(=O)N[C@H]3C(=O)N[C@H](C(=O)N[C@H](C(=O)NCc4ccc(-c5ccc(Cl)cc5)cc4)c4cc(O)cc(O)c4-c4cc3ccc4O)[C@H](O[C@H]3C[C@@](C)(N)[C@@H](O)[C@@H](C)O3)c3cccc(c3)Oc3cc2cc(c3O[C@@H]2O[C@@H](CO)[C@H](O)[C@@H](O)[C@@H]2O[C@H]2C[C@@](C)(N)[C@@H](O)[C@@H](C)O2)Oc2ccc(cc2Cl)[C@H]1O`: the MIC in experiment [1] is on record as 1; in experiment [2], 4; in experiment [3] it was 4; in [4] it was 2; in [5], 2; in [6] it was 4. Also, the MIC in experiment [7] was 4; in experiment [8], 1.

For the compound `CCCCCCCCCCNCc1c(O)cc2c(c1O)-c1cc(ccc1O)[C@H]1NC(=O)[C@@H]3NC(=O)[C@H](CC(N)=O)NC(=O)[C@H](NC(=O)[C@@H](CC(C)C)NC)[C@H](O)c4ccc(c(Cl)c4)Oc4cc3cc(c4O[C@@H]3O[C@@H](CO)[C@H](O)[C@@H](O)[C@@H]3O[C@H]3C[C@@](C)(N)[C@@H](O)[C@@H](C)O3)Oc3cccc(c3)[C@@H](O[C@H]3C[C@@](C)(N)[C@@H](O)[C@@H](C)O3)[C@H](NC1=O)C(=O)N[C@@H]2C(=O)O`, the MIC was found to be 0.25 in [1]; 8 in [2]; 8 in experiment [3]; 0.5 in [4]; 0.25 in [5]; 2 in [6]. Also, the results for the MIC in [7] and in experiment [8] were 2 and 0.5, respectively.

Consider `CCCCCCCCCCNC(=O)[C@H]1NC(=O)[C@H]2NC(=O)[C@H](NC(=O)[C@@H]3NC(=O)[C@H](CC(N)=O)NC(=O)[C@H](N)[C@H](O)c4ccc(c(Cl)c4)Oc4cc3cc(c4O[C@@H]3O[C@@H](CO)[C@H](O)[C@@H](O)[C@@H]3O[C@H]3C[C@@](C)(N)[C@@H](O)[C@@H](C)O3)Oc3cccc(c3)[C@H]2O[C@H]2C[C@@](C)(N)[C@@H](O)[C@@H](C)O2)c2ccc(O)c(c2)-c2c(O)cc(O)cc21`, for which the MIC in experiment [1] amounted to 1; in experiment [2] it was 4; in experiment [3] it was 2; in experiment [4], 2; in [5], 0.5; in experiment [6] it was 8. Further, the MIC is recorded as 4 in [7] and 2 in experiment [8].

In the case of `CN[C@H](CC(C)C)C(=O)N[C@H]1C(=O)N[C@@H](CC(N)=O)C(=O)N[C@H]2C(=O)N[C@H]3C(=O)N[C@H](C(=O)N[C@H](C(=O)O)c4cc(O)cc(O)c4-c4cc3ccc4O)[C@H](O[C@H]3C[C@@](C)(N)[C@@H](O)[C@@H](C)O3)c3cccc(c3)Oc3cc2cc(c3O[C@@H]2O[C@@H](CO)[C@H](O)[C@@H](O)[C@@H]2O[C@H]2C[C@@](C)(NCc3ccc(-c4ccc(Cl)cc4)cc3)[C@@H](O)[C@@H](C)O2)Oc2ccc(cc2Cl)[C@H]1O`, the MIC in experiment [1] is on record as 4; in experiment [2], 8; in experiment [3], 4; in experiment [4], 4; in experiment [5], 2; in experiment [6], 4. The results for the MIC in experiment [7] and in [8] were 4 and 2, respectively.

As for `CN[C@H](CC(C)C)C(=O)N[C@H]1C(=O)N[C@@H](CC(N)=O)C(=O)N[C@H]2C(=O)N[C@H]3C(=O)N[C@H](C(=O)N[C@H](C(=O)O)c4cc(O)c(CNCc5ccc(-c6ccc(Cl)cc6)cc5)c(O)c4-c4cc3ccc4O)[C@H](O[C@H]3C[C@@](C)(N)[C@@H](O)[C@@H](C)O3)c3cccc(c3)Oc3cc2cc(c3O[C@@H]2O[C@@H](CO)[C@H](O)[C@@H](O)[C@@H]2O[C@H]2C[C@@](C)(N)[C@@H](O)[C@@H](C)O2)Oc2ccc(cc2Cl)[C@H]1O`, the MIC in experiment [1] worked out at 0.25; in experiment [2] it was 16; in experiment [3], 8; in experiment [4] it was 1; in experiment [5], 0.5; in experiment [6], 2. In addition, the MIC in experiment [7] stood at 2; in [8] it was 1.

For `CN[C@@H](CC(C)C)C(=O)N[C@H]1C(=O)N[C@@H](CC(N)=O)C(=O)N[C@H]2C(=O)N[C@H]3C(=O)N[C@H](C(=O)N[C@H](C(=O)O)c4cc(O)cc(O)c4-c4cc3ccc4O)[C@H](O[C@H]3C[C@@](C)(N)[C@@H](O)[C@@H](C)O3)c3cccc(c3)Oc3cc2cc(c3O[C@@H]2O[C@@H](CO)[C@H](O)[C@@H](O)[C@@H]2O[C@H]2C[C@@](C)(N)[C@@H](O)[C@@H](C)O2)Oc2ccc(cc2Cl)[C@H]1O`, the pIC50 in experiment [9] was less than 3.19; in experiment [10], 6.52. In experiment [11], the Ratio is more than 2300.

For the compound `CCCCCCCCCCN[C@]1(C)C[C@H](O[C@@H]2[C@H](Oc3c4cc5cc3Oc3ccc(cc3Cl)[C@@H](O)[C@@H](N)C(=O)N[C@@H](CC(N)=O)C(=O)N[C@H]5C(=O)N[C@H]3C(=O)N[C@H](C(=O)N[C@H](C(=O)O)c5cc(O)cc(O)c5-c5cc3ccc5O)[C@H](O[C@H]3C[C@@](C)(N)[C@@H](O)[C@@H](C)O3)c3cccc(c3)O4)O[C@@H](CO)[C@H](O)[C@H]2O)O[C@H](C)[C@@H]1O`, the MIC in [1] is reported as 8; in [2], 16; in experiment [3] it was 16; in experiment [4], 8; in [5], 4; in [6] it was 16. Besides, the MIC in experiment [7] and in experiment [8] was 8 each time.

With `C[C@H]1O[C@@H](O[C@@H]2[C@H](Oc3c4cc5cc3Oc3ccc(cc3Cl)[C@@H](O)[C@@H](N)C(=O)N[C@@H](CC(N)=O)C(=O)N[C@H]5C(=O)N[C@H]3C(=O)N[C@H](C(=O)N[C@H](C(=O)O)c5cc(O)cc(O)c5-c5cc3ccc5O)[C@H](O[C@H]3C[C@@](C)(N)[C@@H](O)[C@@H](C)O3)c3cccc(c3)O4)O[C@@H](CO)[C@H](O)[C@H]2O)C[C@@](C)(N)[C@H]1O`, the MIC is on record as 16 in [1]; more than 128 in [2]; more than 128 in [3]; 16 in experiment [4]; 16 in experiment [5]; 64 in experiment [6]. For the same compound, the MIC in experiment [7] was 64; in [8], 16.

Turning to `CN[C@@H](CC(C)C)C(=O)N[C@H]1C(=O)N[C@@H](CC(N)=O)C(=O)N[C@H]2C(=O)N[C@H]3C(=O)N[C@H](C(=O)N[C@H](C(=O)O)c4cc(O)cc(O)c4-c4cc3ccc4O)[C@H](O[C@H]3C[C@@](C)(N)[C@@H](O)[C@@H](C)O3)c3cccc(c3)Oc3cc2cc(c3O[C@@H]2O[C@@H](CO)[C@H](O)[C@@H](O)[C@@H]2O[C@H]2C[C@@](C)(NCc3ccc(-c4ccc(Cl)cc4)cc3)[C@@H](O)[C@@H](C)O2)Oc2ccc(cc2Cl)[C@H]1O`, the pIC50 is 5.57 in [9] and 6.92 in experiment [10]. Further, the Ratio in experiment [11] was determined as 23.
